Several values for one entry are separate records, joined by “and”; a condition that tells them apart may be missing. Equal values may be shown once.

For the assay, the target named is Protein farnesyltransferase subunit beta/geranylgeranyltransferase type-1 subunit alpha (Mus musculus, UniProt Q61239+Q8K2I1). Put plainly: Anchorage-independent growth of transformed NIH3T3 cells in soft agar. Summed up: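 Transformed NIH-3T3 cells grown in soft agar; colonies photographed by video camera and counted; IC50 calculated from colony counts.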

Regarding `O=C(NCCCn1ccnc1)C1CN(C2c3ccc(Cl)cc3CCc3cc(Br)cnc32)CCN1C(=O)NC1CCCCC1` (stereo unspecified) [4-(3-bromo-8-chloro-6,11-dihydro-5H-benzo[5,6]cyclohepta[1,2-b]pyridin-11-yl)-piperazine-1,2-dicarboxylicacid 1-cyclohexylamide 2-[(3-imidazol-1-yl-propyl)-amide]], the IC50 is 5 nM and 5.2 nM.

The term IC50 denotes the midpoint of a concentration-inhibition curve. Read a high IC50 as weaker potency in that assay.
